A selection: hits, their analogues and other compounds. The true share with any hit is near 2.2%.
HCV NS3 hel inh: inhibitors of Hepatitis C virus NS3 helicase. NS3 helicase DNA unwinding, Cy5 molecular beacon fluorescence. inhibition, % at 10.9 µM. hit rate 0.56% among 290,000. AID 1800;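 active = inhibition above the mean of all tested compounds plus 3 SD, set per campaign, cut at about 35% in these data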;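 also: 0% = DMSO wells and 100% = thioflavine S control wells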
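Test system: hepatitis C virus NS3 helicase domain fragment enzyme. Also added: annealed dual-labelled DNA beacon duplex, ATP-started. Timing: 60 min unwinding reaction at 25 °C after ATP addition. Technique: Cy5 fluorescence. Measure: % inhibition of unwinding.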
GRK2 inh: inhibitors of human GRK2 displacing RNA aptamer; P25098; bead flow cytometry, FAM-aptamer displacement from GRK2; inhibition of aptamer binding, % at 10 µM; hit rate 0.59% among 330,000;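 active = inhibition of aptamer binding above 40%, roughly 3 SD of noise, on plates passing a quality check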;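 also: median bead fluorescence of bound FAM aptamer so fluorescent compounds give negative values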
DAGLB inhibitor: diacylglycerol lipase beta (human) inhibition | HEK293T DAGLB membrane lysate, EnzChek fluorogenic substrate | inhibition, % at 5.17 µM | hit rate 0.059% among 340,000 | AID 504411 | Q8NCG7; in the data active = inhibition above about 34%;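 also: 0% = enzyme with vehicle and 100% = wells lacking enzyme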
Target sequence (Q8NCG7 whole entry, looked up): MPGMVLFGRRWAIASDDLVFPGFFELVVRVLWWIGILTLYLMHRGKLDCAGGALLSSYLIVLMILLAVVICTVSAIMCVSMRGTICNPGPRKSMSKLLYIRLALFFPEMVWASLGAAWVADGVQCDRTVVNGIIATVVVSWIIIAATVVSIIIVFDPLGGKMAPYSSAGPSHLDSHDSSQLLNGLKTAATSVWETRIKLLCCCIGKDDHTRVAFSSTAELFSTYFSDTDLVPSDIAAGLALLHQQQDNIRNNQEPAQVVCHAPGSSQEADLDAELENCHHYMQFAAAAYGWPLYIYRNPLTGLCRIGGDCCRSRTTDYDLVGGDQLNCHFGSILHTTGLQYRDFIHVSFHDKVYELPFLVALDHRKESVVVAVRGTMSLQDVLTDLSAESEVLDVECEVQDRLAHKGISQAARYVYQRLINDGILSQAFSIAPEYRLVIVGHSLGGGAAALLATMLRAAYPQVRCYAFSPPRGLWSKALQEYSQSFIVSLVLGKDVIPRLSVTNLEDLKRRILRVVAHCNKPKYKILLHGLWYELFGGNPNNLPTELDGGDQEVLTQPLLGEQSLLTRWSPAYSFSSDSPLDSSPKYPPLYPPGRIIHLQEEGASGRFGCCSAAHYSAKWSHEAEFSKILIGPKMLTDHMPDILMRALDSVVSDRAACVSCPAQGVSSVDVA
HCV core dimer: HCV core protein dimerization inhibition. inhibition, % at 5 µM. AID 1899. hit rate 0.33% among 300,000. TR-FRET GST/Flag-core106 dimerization, 1536-well;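 active = inhibition above the mean of all tested compounds plus 3 SD, set per screening campaign, cut at about 45% in these data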
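Assay system – GST-tagged and Flag-tagged HCV core protein residues 1-106 · Quantity – core106 proteins, GST 13.5 nM and Flag 17 nM · Benchmarks – unlabelled core106 and no-GST-core106 wells · Read-out basis – percent inhibition of core106 dimerization signal · Detection – time-resolved FRET, ex 340 nm, em 617 and 671 nm · Schedule – 4 h at 22.5 °C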
GPR7 antagonist: human neuropeptides B/W receptor 1 antagonism. inhibition, % at 4.4 µM. AID 1861. GPR7-expressing cells, fluorescence antagonist assay. hit rate 1.1% among 290,000. P48145; in the data active = inhibition above about 16%, passing the limit was not always enough;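 also: cells stimulated with the agonist NPW; 0% = agonist with vehicle and 100% = vehicle without agonist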
DNA FID counter: fluorescent intercalator displacement, NS3 helicase counter-screen; DNA fluorescent intercalator displacement, fluorescence; hit rate 0.17% among 290,000; inhibition, % at 7.9 µM; in the data active = inhibition above about 37%;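 also: 0% = vehicle and 100% = reference compound; higher means more ethidium bromide displaced from hairpin DNA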
GPR7 antag conf: confirmation of human GPR7 antagonists; shares compounds with GPR7 antagonist; GPR7-expressing cells, calcium fluorescence antagonist mode; inhibition, % at 4.4 µM; hit rate 52% among 2,400; AID 1952; in the data active = inhibition above about 24%;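 also: stimulated with the GPR7 agonist NPW; 0% = agonist plus vehicle and 100% = vehicle alone without agonist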
MCHR1 antag: MCHR1 (human) antagonism in GPR7 counter-screen; shares compounds with GPR7 antagonist; MCHR1-expressing cells, fluorescence antagonist assay; inhibition, % at 4.4 µM; hit rate 62% among 2,400; AID 2148; in the data active = inhibition above about 22%;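 also: 0% = vehicle with agonist and 100% = vehicle without agonist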
Active calls of the source: *; · = not tested or not shown.

SMILES | HCV NS3 hel inh | GRK2 inh | DAGLB inhibitor | HCV core dimer | GPR7 antagonist | DNA FID counter | GPR7 antag conf | MCHR1 antag
COc1ccc(N2CCN(c3oc(COc4ccccc4)nc3C#N)CC2)cc1 | -11 | 1 | -7 | 2 | 44* | -15 | 49* | 46*
CCCCCCCCCCOC(=O)Cn1c(COc2ccc(Cl)cc2)[n+](C)c2ccccc21 | -50 | 0 | 14 | -2 | 60* | 15 | 66* | 70*
CCc1cc2c(NCc3ccccc3)nc(C)nc2s1 | -1 | 2 | -3 | 9 | 23* | -15 | 17 | 38*
COC(=O)C1CCCCN1C(=O)c1ccc2oc(C(C)C)nc2c1 (centres undefined) | 13 | 0 | -2 | -12 | 26* | -34 | 6 | 3
CC1COC(=C2C(=O)OCC2C)C1 (centres undefined) | · | · | -8 | · | · | · | · | ·
CCN(CC#CCC(O)(c1ccccc1)C1CCCC1)C(C)C (centres undefined) | -4 | 0 | -1 | 4 | 29* | 13 | 3 | -1
Cc1ccc(S(=O)(=O)NCCCNc2ccc([N+](=O)[O-])cc2)cc1 | -5 | 3 | -3 | 1 | 41* | 12 | 45* | 71*
O=C(/C=C/c1ccco1)N1CCc2ccccc21 | 10 | 0 | 0 | 5 | 1 | -10 | · | ·
S=C(NCc1ccccc1)Nc1ccc(Cl)cc1 | -6 | 0 | 0 | -1 | 21* | 6 | 18 | 43*
CCOC(=O)c1[nH]c(CN2CCN(c3ccc(OC)cc3)CC2)c(C(=O)OCC)c1C | -30 | 0 | -1 | -3 | 25* | 2 | 23 | 39*
CC1=NN2C(=N)/C(=C\c3cc(C)n(-c4cccc(C)c4)c3C)C(=O)N=C2S1 | -10 | 3 | 2 | 15 | -1 | -12 | · | ·
COc1cc(NS(=O)(=O)c2cc3[nH]c(=O)c(=O)[nH]c3cc2C)cc(OC)c1OC | 13 | 0 | -2 | 12 | 43* | -2 | 4 | 5
C=CCn1c2ccccc2c(=O)c2cc(C#CC3(O)CCCCC3)ccc21 | -30 | 2 | -3 | 13 | 46* | -33 | 43* | 46*
CCC[C@@H](CN[C@@H](CNC)[C@H](C)CC)NCC1CCC(C(C)(C)C)CC1 (some centres undefined) | -76 | 0 | 0 | -9 | 47* | 40* | 51* | 64*
CCOc1ccc(NC(=O)CN2CCc3cc4c(cc3C2)OCCCO4)cc1OCC | -4 | 4 | 0 | -10 | -7 | -13 | · | ·
CCCCCOc1ccc(Cn2ccnc2)cc1[N+](=O)[O-] | -23 | 0 | 1 | -7 | 21* | 9 | 37* | 48*
Nc1c(C(=O)NCc2ccc3c(c2)OCO3)nnn1Cc1ccc(Br)cc1 | -4 | 2 | 1 | -3 | 24* | -9 | 27* | 21
O=C(NC1CCSc2ccccc21)c1cccc(Br)c1 (centres undefined) | 4 | 0 | -6 | -14 | 27* | -12 | 12 | 19
CN(C)c1ccc(S(=O)(=O)NCC(=O)NCCC2=CCCCC2)cc1[N+](=O)[O-] | · | 2 | 4 | · | · | · | · | ·
CCCCCNCC(=O)Nc1cccc(C(=O)Nc2cccc(C(F)(F)F)c2)c1 | -45 | 0 | -2 | 1 | 25* | 28 | 50* | 81*
CCCC(C)C(=O)Nc1ncc(S(=O)(=O)c2ccc([N+](=O)[O-])cc2)s1 (centres undefined) | 1 | 0 | 7 | 16 | 65* | 12 | 70* | 87*
CS(=O)(=O)N(CC(=O)Nc1ccc2c(c1)OCO2)c1ccc2c(c1)OCO2 | -2 | 0 | 2 | 2 | 0 | -5 | · | ·
COc1cccc(NC(=O)NCCC2=CCCCC2)c1 | -1 | 5 | -8 | -7 | -1 | -13 | · | ·
Cc1cccc(C(=O)N(CCc2ccccc2)Cc2ccccc2)c1[N+](=O)[O-] | -14 | 0 | -9 | 19 | 24* | -31 | 24* | 67*
Cc1cc(NS(=O)(=O)c2ccc(NC(=O)c3cc(-c4cccnc4)nc4ccc(Cl)cc34)cc2)no1 | 23 | 0 | 1 | 16 | -1 | -17 | · | ·
SMILES | HCV NS3 hel inh | GRK2 inh | DAGLB inhibitor | HCV core dimer | GPR7 antagonist | DNA FID counter | GPR7 antag conf | MCHR1 antag
CCN(Cc1nc2ccccc2c(=O)[nH]1)C(=O)COc1ccccc1Cc1ccccc1 | · | · | 5 | · | · | · | · | ·
CCOC(=O)C1CCN(CCC(=O)Nc2ccccc2)CC1 | 1 | 0 | 3 | -6 | 51* | -1 | 3 | -4
CC(=O)Nc1ccc(C(=O)/C=C/c2ccco2)cc1 | 20 | 3 | 0 | 4 | -5 | -10 | · | ·
N=C(N)SCc1cn(-c2ccccc2)nc1-c1ccc(Br)cc1 | -53 | · | 0 | · | 26* | 25 | 63* | 89*
S=C(NCc1ccccc1Cl)NC1CCCC1 | -4 | 0 | -3 | -5 | 21* | -4 | -4 | 19
COc1ccc(CN2CCC[C@]3(N[C@H](c4ccc(C)cc4)[C@@H]4C(=O)N(C)C(=O)[C@@H]43)C2=O)cc1 | · | · | 0 | · | · | · | · | ·
COc1ccccc1S(=O)(=O)N(C)C[C@H]1OCc2cn(nn2)CCCC(=O)N([C@@H](C)CO)C[C@@H]1C | · | · | -2 | · | · | · | · | ·
CC(=O)c1ccc(NC(=S)NC(C)c2ccc(Cl)cc2Cl)cc1 (centres undefined) | 2 | 0 | 1 | 10 | 44* | 0 | 61* | 73*
N#Cc1c(NCCO)nc(NCc2ccccc2)c2c1CCN(Cc1ccccc1)C2 | 9 | 1 | · | -2 | -7 | 1 | · | ·
Cc1ccc(C)c(S(=O)(=O)N2CCCC2CNC(=O)C(=O)NCc2ccccc2C)c1 (centres undefined) | · | 0 | 1 | 5 | · | · | · | ·
CCCCOC(=O)Cn1c(=O)n(CC(=O)OCCCC)c2ccccc21 | 2 | 2 | -5 | 5 | -2 | -31 | · | ·
O=C(N/N=C/c1cccc(OC(=O)c2ccco2)c1)c1ccc(F)cc1 | -6 | 5 | -3 | -3 | 22* | -20 | 16 | 23*
O=C(Cc1c(F)cccc1Cl)Nc1cc(S(=O)(=O)N2CCOCC2)ccc1N1CCOCC1 | · | · | 3 | · | · | · | · | ·
CSc1ccc(S(=O)(=O)NCC(=O)OCC(=O)NCc2cccs2)cc1[N+](=O)[O-] | · | 0 | 4 | 0 | · | · | · | ·
NS(=O)(=O)c1ccc(NC(=S)NCc2cccc(Cl)c2)cc1 | -5 | 4 | 0 | 2 | 28* | 7 | 3 | 41*
COc1cc(OC)c(S(=O)(=O)N2CCCCC2)cc1S(=O)(=O)N1CCCCC1 | 3 | 0 | 1 | 1 | 48* | -24 | 46* | 21
